Experiments:
[1] = target: T1, Vascular endothelial growth factor receptor 2 (Homo sapiens, UniProt P35968); test: Inhibition of human recombinant EE-tagged intracellular domain of KDR using biotin-EEEEYFELVAKKKK as substrate by HTRF assay
[2] = target: Fibroblast growth factor receptor (Homo sapiens, UniProt P22607+P11362+P22455+P21802); test: Inhibition of human recombinant GST-tagged intracellular domain of FGFR using biotin-EEEEYFELV as substrate by HTRF assay
[3] = target: Platelet-derived growth factor receptor (Homo sapiens, UniProt P09619+P16234); test: Inhibition of human recombinant His-tagged intracellular domain of PDGFR using biotin-EEEEYFELV as substrate by HTRF assay
[4] = target: Epidermal growth factor receptor (Homo sapiens, UniProt P00533); test: Inhibition of human recombinant His-tagged intracellular domain of EGFR using biotin-EEEEYFELV as substrate by HTRF assay
[5] = target: T1, Vascular endothelial growth factor receptor 2; test: Inhibition of KDR autophosphorylation in HUVEC by Western blot analysis
How it was run: (§1)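 HUVECs at passages 2–4 were grown to 70% confluency and serum-starved 18 h in EBM-2 with 1.0% HI-FBS. Compound was added 1 h before 50 ng/mL rhVEGF. Cells were lysed on ice 5 min after stimulation and lysates immunoblotted, with actin used to normalize loading.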

[6] = target: T1, Vascular endothelial growth factor receptor 2; test: Inhibition of KDR in HUVEC assessed as ERK1/2 phosphorylation by Western blot analysis; how it was run: as §1
[7] = target: T1, Vascular endothelial growth factor receptor 2; test: Inhibition of KDR in HUVEC assessed as AKT phosphorylation by Western blot analysis; how it was run: as §1

T1 sequence (P35968 whole entry, the tested form may be a part): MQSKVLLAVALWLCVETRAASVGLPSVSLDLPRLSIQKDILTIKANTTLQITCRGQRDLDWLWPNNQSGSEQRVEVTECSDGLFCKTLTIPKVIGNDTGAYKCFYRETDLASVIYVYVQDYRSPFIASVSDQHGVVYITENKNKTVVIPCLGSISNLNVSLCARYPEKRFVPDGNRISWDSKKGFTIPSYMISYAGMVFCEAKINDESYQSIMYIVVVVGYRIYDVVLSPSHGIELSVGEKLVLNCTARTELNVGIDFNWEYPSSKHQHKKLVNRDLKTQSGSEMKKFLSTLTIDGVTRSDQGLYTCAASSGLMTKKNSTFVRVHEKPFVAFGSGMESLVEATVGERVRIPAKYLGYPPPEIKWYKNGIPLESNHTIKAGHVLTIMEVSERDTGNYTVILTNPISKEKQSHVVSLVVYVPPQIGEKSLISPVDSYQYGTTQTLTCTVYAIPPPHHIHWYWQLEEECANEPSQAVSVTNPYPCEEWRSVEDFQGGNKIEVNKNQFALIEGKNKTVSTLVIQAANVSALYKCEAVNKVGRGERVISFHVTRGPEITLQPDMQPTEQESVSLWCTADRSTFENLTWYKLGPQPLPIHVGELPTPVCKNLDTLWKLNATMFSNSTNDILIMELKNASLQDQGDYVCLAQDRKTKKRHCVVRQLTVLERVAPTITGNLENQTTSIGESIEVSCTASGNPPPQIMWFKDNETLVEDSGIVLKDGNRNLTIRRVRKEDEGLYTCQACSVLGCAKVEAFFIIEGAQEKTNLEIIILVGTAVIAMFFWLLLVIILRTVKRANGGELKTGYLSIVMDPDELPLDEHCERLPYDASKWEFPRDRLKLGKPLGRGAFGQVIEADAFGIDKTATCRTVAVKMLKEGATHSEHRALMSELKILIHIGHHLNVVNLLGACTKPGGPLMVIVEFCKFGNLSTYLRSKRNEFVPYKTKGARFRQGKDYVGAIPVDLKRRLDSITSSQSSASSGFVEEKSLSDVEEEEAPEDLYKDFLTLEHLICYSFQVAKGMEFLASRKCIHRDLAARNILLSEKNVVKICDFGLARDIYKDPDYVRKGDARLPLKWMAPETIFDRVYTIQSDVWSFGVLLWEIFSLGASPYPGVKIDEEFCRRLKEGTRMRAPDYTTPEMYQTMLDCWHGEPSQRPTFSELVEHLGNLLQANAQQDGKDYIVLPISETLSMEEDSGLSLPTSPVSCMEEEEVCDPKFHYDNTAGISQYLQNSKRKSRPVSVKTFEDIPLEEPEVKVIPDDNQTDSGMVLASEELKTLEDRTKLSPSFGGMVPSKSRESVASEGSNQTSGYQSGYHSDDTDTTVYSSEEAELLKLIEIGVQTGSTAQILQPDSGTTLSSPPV
Sequence of Epidermal growth factor receptor (P00533 whole entry, the tested form may be a part): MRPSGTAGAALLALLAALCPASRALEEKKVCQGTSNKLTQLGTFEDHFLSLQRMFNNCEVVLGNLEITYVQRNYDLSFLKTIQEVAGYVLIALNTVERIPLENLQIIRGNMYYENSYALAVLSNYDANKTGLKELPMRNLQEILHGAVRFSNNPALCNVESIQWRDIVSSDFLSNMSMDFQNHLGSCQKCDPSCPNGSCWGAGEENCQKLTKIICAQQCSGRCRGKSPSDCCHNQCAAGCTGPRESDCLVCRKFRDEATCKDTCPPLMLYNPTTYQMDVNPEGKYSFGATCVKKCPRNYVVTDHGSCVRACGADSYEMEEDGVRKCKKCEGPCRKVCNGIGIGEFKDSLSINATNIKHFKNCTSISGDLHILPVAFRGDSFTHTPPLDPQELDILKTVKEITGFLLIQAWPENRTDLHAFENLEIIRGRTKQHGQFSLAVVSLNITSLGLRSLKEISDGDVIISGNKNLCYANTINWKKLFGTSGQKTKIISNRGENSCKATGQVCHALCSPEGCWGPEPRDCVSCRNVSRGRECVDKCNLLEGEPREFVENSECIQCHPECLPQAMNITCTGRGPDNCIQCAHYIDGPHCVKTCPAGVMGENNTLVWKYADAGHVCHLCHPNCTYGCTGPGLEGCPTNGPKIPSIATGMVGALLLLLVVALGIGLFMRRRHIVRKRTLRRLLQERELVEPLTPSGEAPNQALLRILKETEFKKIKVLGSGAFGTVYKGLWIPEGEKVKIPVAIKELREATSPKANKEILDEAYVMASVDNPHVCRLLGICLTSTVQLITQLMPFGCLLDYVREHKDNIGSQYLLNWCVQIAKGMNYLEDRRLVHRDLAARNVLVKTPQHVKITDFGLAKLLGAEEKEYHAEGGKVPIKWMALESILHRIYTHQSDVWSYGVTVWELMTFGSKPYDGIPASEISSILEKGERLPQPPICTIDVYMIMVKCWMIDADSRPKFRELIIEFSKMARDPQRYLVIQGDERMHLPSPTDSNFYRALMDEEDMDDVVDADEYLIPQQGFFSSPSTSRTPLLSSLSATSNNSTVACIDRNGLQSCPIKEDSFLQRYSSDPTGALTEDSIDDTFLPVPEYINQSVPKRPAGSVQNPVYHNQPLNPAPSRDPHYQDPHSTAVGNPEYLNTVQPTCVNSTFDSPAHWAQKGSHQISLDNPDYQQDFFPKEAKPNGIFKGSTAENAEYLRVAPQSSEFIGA

Row | IC50 [1] [nM] | IC50 [2] [nM] | IC50 [3] [nM] | IC50 [4] [nM] | inhibition [5] | inhibition [6] | inhibition [7] | Structure (SMILES)
1 | 12 | 35 | 28 | 239 | – | – | – | COc1ccc(N2Cc3cnc(Nc4ccccc4)nc3N([C@@H]3CC[C@@H](O)C3)C2=O)cc1
2 | 15 | 37 | 33 | 365 | – | – | – | COc1ccc(N2Cc3cnc(Nc4ccccc4)nc3N([C@H]3CC[C@H](O)C3)C2=O)cc1
3 | – | – | – | – | Dose-dependent effect | Dose-dependent effect | Dose-dependent effect | COc1ccc(N2Cc3cnc(Nc4ccccc4)nc3N([C@@H]3CC[C@@H](O)C3)C2=O)cc1 (racemic)
